IDE cell activ: activators of human insulin-degrading enzyme in cells. P14735. HEK cells, FAbeta-B cleavage, fluorescence polarization; 0% vehicle, 100% cell-free pure enzyme wells. activation, % at 5.96 µM. 340,000 compounds, 0.073% hits. AID 493087;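 active means activation above the mean of all tested compounds plus 3 SD, set per screening campaign, cut at about 17% in these data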
Target sequence (P14735 whole entry, looked up): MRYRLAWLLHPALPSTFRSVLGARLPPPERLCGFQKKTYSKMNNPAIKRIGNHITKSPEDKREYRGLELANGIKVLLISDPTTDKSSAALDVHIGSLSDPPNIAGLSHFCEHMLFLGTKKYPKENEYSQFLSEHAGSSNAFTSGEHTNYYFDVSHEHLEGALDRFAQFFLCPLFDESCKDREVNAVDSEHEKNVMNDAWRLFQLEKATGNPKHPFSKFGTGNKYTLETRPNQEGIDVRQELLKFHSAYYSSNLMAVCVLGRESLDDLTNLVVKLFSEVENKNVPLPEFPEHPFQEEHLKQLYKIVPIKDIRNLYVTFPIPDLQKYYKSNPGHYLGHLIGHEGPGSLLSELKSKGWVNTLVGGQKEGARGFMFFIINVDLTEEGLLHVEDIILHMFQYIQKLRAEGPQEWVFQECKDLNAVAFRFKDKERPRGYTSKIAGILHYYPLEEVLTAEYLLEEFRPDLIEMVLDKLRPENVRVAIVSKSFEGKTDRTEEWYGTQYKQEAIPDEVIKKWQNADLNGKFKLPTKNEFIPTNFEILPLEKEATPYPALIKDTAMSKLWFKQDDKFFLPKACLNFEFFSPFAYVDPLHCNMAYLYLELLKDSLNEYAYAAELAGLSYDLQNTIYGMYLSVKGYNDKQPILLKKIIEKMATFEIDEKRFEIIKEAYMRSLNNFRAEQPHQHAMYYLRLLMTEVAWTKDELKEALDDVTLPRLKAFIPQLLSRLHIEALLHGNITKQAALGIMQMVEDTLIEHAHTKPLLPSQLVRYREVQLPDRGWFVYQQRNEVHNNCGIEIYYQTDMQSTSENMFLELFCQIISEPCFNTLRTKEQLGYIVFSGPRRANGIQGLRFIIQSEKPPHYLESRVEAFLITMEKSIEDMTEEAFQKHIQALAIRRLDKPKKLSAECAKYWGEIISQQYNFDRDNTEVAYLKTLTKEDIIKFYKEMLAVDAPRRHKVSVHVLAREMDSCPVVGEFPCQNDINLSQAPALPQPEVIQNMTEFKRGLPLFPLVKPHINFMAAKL
CR mimetic SO: lowers age-related superoxide in aged yeast cells. 330,000 compounds, 0.18% hits. superoxide response (% of plate mean), % at 10 µM. S. cerevisiae aged cells, superoxide DHE fluorescence; hits give low values. AID 2690;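 active means superoxide response under a set limit, about three screen SD below normal, cut at about 65% in these data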;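 further: yeast aged for seven days with compound at 30 °C before DHE staining; 100% = average MFI of all compound-treated wells on the plate with controls excluded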
IDE inh: inhibitors of human insulin-degrading enzyme in cells | HEK cells, FAbetaB cleavage, fluorescence polarization | inhibition, % at 5.59 µM | 320,000 compounds, 0.41% hits | AID 434962;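 active means percent inhibition above the average of all tested compounds plus 3 SD, set per screening campaign, cut at about 16% in these data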;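 further: IDE supplied by intact live HEK cells; FP after avidin binding of uncleaved biotin substrate so inhibition keeps polarization high; 0% = DMSO wells and 100% = 60 µM reference IDE inhibitor Ii1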
HDAC3 inh: inhibitors of human histone deacetylase 3. recombinant HDAC3, fluorogenic peptide/trypsin coupled, fluorescence. 320,000 compounds, 0.15% hits. inhibition, % at 8.3 µM; in the data active means inhibition above about 26%, passing the limit was not always enough
Efflux pump mplx: inhibitors of Candida antifungal efflux pumps expressed in yeast; S. cerevisiae Candida pump triplex, Nile Red efflux; 330,000 compounds, 0.44% hits; inhibition, % at 10 µM;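 active means plate passing quality check with inhibition over a set limit, or well fluorescence over plate mean plus 4 SD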;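 further: Nile Red retained in pooled yeast measured as flow cytometry median fluorescence; 0% = buffer negative control and 100% = Enniatin B positive control; higher means more Nile Red kept so more efflux inhibition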
Tb MetRS inh: blocks T. brucei methionyl-tRNA synthetase activity; purified T. brucei MetRS, ATP depletion, Kinase-Glo luminescence; inhibition, % at 11.9 µM; 360,000 compounds, 0.4% hits; AID 624268;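 active means inhibition above a per-plate cutoff of the control wells' mean inhibition plus 3 SD, cut at about 5.5% in these data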;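 further: 0% = DMSO wells median and 100% = median of wells with control inhibitor compound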
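Test system – parasite MetRS enzyme · Reagent – substrates ATP, L-methionine and bulk Escherichia coli tRNA · Doses – 11.9 µM compound single dose, 0.9% DMSO · Times – 15 min enzyme-compound preincubation, 2 h reaction, 10 min detection, 25 °C · Signal – Kinase-Glo luminescence, ATP depletion format · Controls – DMSO-only wells as low control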
IDE inh confirm: confirmation of human insulin-degrading enzyme inhibitors in cells; shares compounds with IDE inh; HEK cells, FAbetaB cleavage, fluorescence polarization; inhibition, % at 5.59 µM; 1,200 compounds, 51% hits; AID 435028;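 active means mean inhibition across triplicate wells above the cutoff set by the earlier primary insulin-degrading enzyme screen, cut at about 16% in these data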;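 further: 0% = DMSO wells and 100% = 60 µM reference IDE inhibitor Ii1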
HEK293 tox: HEK cell cytotoxicity, counter-screen for IDE inhibitors | shares compounds with IDE inh | HEK293 cytotoxicity, ATP luminescence | inhibition, % at 5.59 µM | 1,200 compounds, 28% hits | AID 449730; in the data active means inhibition above about 22%;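 further: 0% = vehicle wells and 100% = reference cytotoxic drug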
* = called active by the depositor. A selection: hits, their analogues and other compounds. The true share with any hit is near 1.4%.

CC(C)(C)c1[nH]nc2c1C(c1cccnc1)C(C#N)=C(N)O2 (stereo unspecified) was read as IDE cell activ -5.1, CR mimetic SO 91.4, IDE inh 4.4, HDAC3 inh -1.7, Efflux pump mplx -0.1 and Tb MetRS inh -0.2.
For CCSC1=NSC2=NC(=O)/C(=C\c3coc4ccccc4c3=O)C(=N)N12 the results were IDE cell activ -65.0, CR mimetic SO 120.7, IDE inh 54.6*, HDAC3 inh 3.0, Efflux pump mplx -0.2, Tb MetRS inh -0.1, IDE inh confirm 50.7* and HEK293 tox 5.9.
Screening O=C(Cc1ccc(NC(=O)C2CCN(C(=O)C3CCCC3)CC2)cc1)Nc1ccc(C(=O)N2CCOCC2)cc1 returned IDE cell activ 3.9 and Tb MetRS inh -0.5.
CCOC(=O)[C@]12CCC=C1N(Cc1cccc3ccccc13)C(=O)[C@H](CC(=O)NCCC(C)C)C2 was read as Tb MetRS inh -1.2.
For O=S(=O)(c1ccc(N2CCOCC2)nc1)N(Cc1ccccn1)Cc1ccccn1 the results were IDE cell activ 9.4, CR mimetic SO 108.9, IDE inh -0.7, HDAC3 inh -8.4, Efflux pump mplx 0.0 and Tb MetRS inh -0.9.
CN(C)c1ccc(CC(=O)N2CCCC(c3cc(C(=O)Nc4ccc(F)c(Cl)c4)no3)C2)cc1 (stereo unspecified) was read as Tb MetRS inh -0.3.
Screening COc1ccc(C(CC(=O)N2CCCC2)c2ccc(F)cc2)cc1 (stereo unspecified) returned IDE cell activ -6.1, CR mimetic SO 84.4, IDE inh 17.0*, HDAC3 inh 5.9, Efflux pump mplx -0.1, Tb MetRS inh 0.0, IDE inh confirm 9.8 and HEK293 tox 10.0.
Screening COc1ccc2nccc(C(N)=O)c2c1 returned IDE cell activ -1.6, CR mimetic SO 97.2, IDE inh -1.5, Efflux pump mplx 0.0 and Tb MetRS inh 0.0.
For Cc1csc(NC(=O)CSC2=NCCS2)n1 the results were IDE cell activ 2.6, CR mimetic SO 91.7, IDE inh -1.8, HDAC3 inh 1.2, Efflux pump mplx 0.1 and Tb MetRS inh -0.4.
For Cc1ccc(-n2c(SCC(=O)N3CCOCC3)nnc2-c2cccnc2)cc1C the results were IDE cell activ -11.8, CR mimetic SO 92.5, IDE inh 18.8*, HDAC3 inh 2.9, Efflux pump mplx -0.1, Tb MetRS inh -0.9, IDE inh confirm 5.8 and HEK293 tox 7.5.
Screening S=C(NCc1ccco1)N1CCN(c2nc(-c3ccc(Cl)cc3)cs2)CC1 returned IDE cell activ -14.2, CR mimetic SO 94.2, IDE inh 21.8*, HDAC3 inh 9.8, Efflux pump mplx 0.0, Tb MetRS inh -0.7, IDE inh confirm 5.2 and HEK293 tox 20.5.
CN(C)S(=O)(=O)c1ccc(NC(=O)CSc2ncnc3ccccc23)cc1 was read as IDE cell activ -7.6, CR mimetic SO 116.6, IDE inh 19.3*, Efflux pump mplx -0.4, Tb MetRS inh -0.4, IDE inh confirm 1.4 and HEK293 tox 11.0.
`COc1ccc(S(=O)(=O)N2CCOC2CNC(=O)C(=O)NCCc2ccc(OC)c(OC)c2)cc1` (stereo unspecified) gave IDE cell activ 1.9, CR mimetic SO 107.4, IDE inh 8.9, HDAC3 inh -4.3, Efflux pump mplx -0.1 and Tb MetRS inh 0.4.
`Cc1ccc(CN(C)C(=O)c2c(C)nn(-c3ccccc3)c2C)cc1` gave IDE cell activ 6.3, CR mimetic SO 90.7, IDE inh -2.7, HDAC3 inh 4.6, Efflux pump mplx 0.0 and Tb MetRS inh -0.3.
`O=c1c2c([N+](=O)[O-])cc([N+](=O)[O-])cc2sn1Cc1ccccc1` gave IDE cell activ -32.1, CR mimetic SO 117.7, IDE inh 84.3*, HDAC3 inh 15.8, Efflux pump mplx -0.1, Tb MetRS inh -0.3, IDE inh confirm 23.8* and HEK293 tox 92.1*.
For COc1cc(/C=C2\CCOC2=O)cc(OC)c1OC the results were IDE cell activ 2.8, CR mimetic SO 99.1, IDE inh 2.3, HDAC3 inh 2.3, Efflux pump mplx 0.2 and Tb MetRS inh -0.9.
For O=c1onc(-c2ccc(Cl)cc2)n1Cc1ccc(F)cc1 the results were IDE cell activ 3.8, CR mimetic SO 95.8, IDE inh -2.5, HDAC3 inh 2.2, Efflux pump mplx 0.2 and Tb MetRS inh -0.8.
Screening CC[n+]1ccc(/C=C2\Sc3ccccc3N2CCCS(=O)(=O)[O-])c2ccccc21 returned IDE cell activ 2.5, CR mimetic SO 105.9, IDE inh 17.1*, HDAC3 inh 16.7, Efflux pump mplx -0.1, Tb MetRS inh 3.0, IDE inh confirm 7.7 and HEK293 tox 9.4.
Screening CN(NC1OC(=O)c2ccccc21)c1ccc(C(F)(F)F)cc1[N+](=O)[O-] (stereo unspecified) returned CR mimetic SO 91.4, IDE inh 4.8, HDAC3 inh -4.0, Efflux pump mplx -0.1 and Tb MetRS inh -0.4.
COc1cccc(C(=O)Nc2cccc(-c3nnc(-c4ccccc4)o3)c2)c1 was read as IDE cell activ -11.8, CR mimetic SO 115.7, IDE inh 16.9*, HDAC3 inh 0.7, Efflux pump mplx -0.1, Tb MetRS inh -0.9, IDE inh confirm 1.5 and HEK293 tox 20.9.
Screening S=C(NCc1ccco1)N1CCN(c2nc(-c3ccccc3)cs2)CC1 returned IDE cell activ -9.3, CR mimetic SO 98.6, IDE inh 17.6*, HDAC3 inh -2.0, Efflux pump mplx 0.0, Tb MetRS inh -1.0, IDE inh confirm 7.0 and HEK293 tox 10.2.
`O=C(Nc1ccc(Cl)cc1)N1CCN(c2ccc3nnc(-c4ccc(F)cc4)n3n2)CC1` gave IDE cell activ -29.2, CR mimetic SO 127.8, IDE inh 22.4*, HDAC3 inh -1.5, Efflux pump mplx 0.1, Tb MetRS inh -0.8, IDE inh confirm 13.0 and HEK293 tox 10.6.
For COc1ccc(CNC(=O)/C=C/c2ccco2)cc1OC the results were IDE cell activ 4.5, CR mimetic SO 83.7, IDE inh -2.9, HDAC3 inh 6.6, Efflux pump mplx -0.1 and Tb MetRS inh 0.0.
For CCSc1ncc(Cl)c(C(=O)Nc2ccccc2OC)n1 the results were IDE cell activ 4.2, CR mimetic SO 100.0, IDE inh -3.1, HDAC3 inh -0.6, Efflux pump mplx 0.0 and Tb MetRS inh -0.3.
